Screens (PubChem)
Shown are actives, neighbours in structure and some others; about 3.6% of the full set was active somewhere.
pPAFAH FP inh – pPAFAH (human) enzyme inhibition. Q13093. recombinant pPAFAH, FP-rhodamine probe fluorescence polarization. inhibition, % at 3.39 µM. 330,000 compounds, 1.5% hits. AID 463082;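 active means inhibition above the mean inhibition across the screen plus 3 SD, cut at about 25% in these data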;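 further: inhibitors block binding of the rhodamine activity-based probe so polarization drops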
IMP-1 inh – inhibitors of Pseudomonas aeruginosa IMP-1 metallo-beta-lactamase | purified IMP-1, nitrocefin hydrolysis, epi-absorbance fluorescence | inhibition, % at 5.6 µM | 290,000 compounds, 0.45% hits | AID 1556;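 active means inhibition above the mean plus 3 SD of all compounds in the same screening run, cut at about 4.5% in these data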
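System: purified IMP-1 / Input: IMP-1 dispensed at 0.2 nM / Medium: 50 mM HEPES pH 7.1, 50 µM ZnSO4, 0.05% Brij 35 / Timing: 15 min enzyme–compound preincubation, then 25 min nitrocefin reaction, 25 °C / Technique: plate fluorescence quenching by hydrolysis product, ex 480/em 530 nm / Repeats: singlicate testing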
PAFAH2 inh – PAFAH2 (human) inhibition; AID 492956; recombinant PAFAH2, FP-rhodamine activity probe, fluorescence polarization; Q99487; inhibition, % at 3.39 µM; 340,000 compounds, 0.99% hits;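 active means inhibition above the mean over all tested compounds plus 3 SD, cut at about 30% in these data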;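 further: inhibitors block probe labeling of enzyme so polarization drops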
PAFAH1B2 FP inh – inhibitors of human PAFAH1B2; P68402; recombinant PAFAH1B2, FP-rhodamine activity probe, fluorescence polarization; inhibition, % at 3.39 µM; 340,000 compounds, 1.2% hits;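 active means inhibition above the mean of all tested compounds plus 3 SD, cut at about 24% in these data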
Target sequence (P68402 whole entry, looked up): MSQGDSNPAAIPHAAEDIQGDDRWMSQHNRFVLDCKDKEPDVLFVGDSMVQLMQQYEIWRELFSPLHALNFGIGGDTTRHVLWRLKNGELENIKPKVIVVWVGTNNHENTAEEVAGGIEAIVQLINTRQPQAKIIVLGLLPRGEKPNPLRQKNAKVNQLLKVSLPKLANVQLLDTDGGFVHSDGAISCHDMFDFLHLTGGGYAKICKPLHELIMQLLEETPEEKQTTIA
VIM-2 inhibitor – inhibitors of Pseudomonas aeruginosa VIM-2 metallo-beta-lactamase. inhibition, % at 5.6 µM. 290,000 compounds, 0.89% hits. purified VIM-2, nitrocefin hydrolysis, epi-absorbance fluorescence;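 active means inhibition above the mean of all tested compounds plus 3 SD, cutoff set per screening run, cut at about 7.5% in these data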;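 further: red hydrolysis product quenches plate fluorescence so inhibitors raise well fluorescence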
PAFAH1B3 FP inh – blocks human PAF acetylhydrolase 1B catalytic subunit 3; recombinant PAFAH1B3, FP-rhodamine probe, fluorescence polarization; inhibition, % at 3.39 µM; Q15102; AID 492972; 340,000 compounds, 0.28% hits;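 active means inhibition above the screen-wide average of all tested compounds plus 3 SD, cut at about 25% in these data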
Target sequence (Q15102 whole entry, looked up): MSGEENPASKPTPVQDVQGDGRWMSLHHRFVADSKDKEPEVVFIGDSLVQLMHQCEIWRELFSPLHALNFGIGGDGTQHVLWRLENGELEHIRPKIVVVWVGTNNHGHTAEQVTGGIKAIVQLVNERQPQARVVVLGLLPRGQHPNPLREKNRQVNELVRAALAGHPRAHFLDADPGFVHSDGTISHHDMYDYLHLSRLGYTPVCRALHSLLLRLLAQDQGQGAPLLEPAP
pPAFAH confirm – pPAFAH (human) inhibition, confirmed; shares compounds with pPAFAH FP inh; recombinant pPAFAH, FP-Rh probe fluorescence polarization; inhibition, % at 3.39 µM; 2,300 compounds, 72% hits; AID 463230;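 active means mean inhibition of the triplicate above the hit cutoff set for the earlier primary screen, cut at about 25% in these data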
PAFAH2 FP conf – PAFAH2 (human) inhibition, confirmed. shares compounds with PAFAH2 inh. recombinant PAFAH2, FP-rhodamine activity probe, fluorescence polarization. inhibition, % at 3.39 µM. 2,300 compounds, 65% hits. AID 493030;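 active means mean inhibition over three repeats above a set limit taken from the earlier primary screen, cut at about 30% in these data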;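 further: inhibitor blocks binding of rhodamine activity probe so polarization falls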
Large screens that a line does not name were inactive (follow-up assays come after a bar, where shown).

CCN(CC)c1ccc(N=Cc2c(O)[nH]c(=O)[nH]c2=O)cc1	pPAFAH FP inh 45.4 | pPAFAH confirm inactive
COc1ccccc1N1C(=O)NC(=O)/C(=C/c2ccc([N+](=O)[O-])s2)C1=O	pPAFAH FP inh 51.2 (no result: PAFAH2 inh, PAFAH1B2 FP inh, PAFAH1B3 FP inh) | pPAFAH confirm 41.8
COc1ccc(N2C(=O)NC(=O)/C(=C\c3ccc([N+](=O)[O-])s3)C2=O)cc1	pPAFAH FP inh 37.5 | pPAFAH confirm 35.0
O=C(c1ccc2nc(-c3ccco3)c(-c3ccco3)nc2c1)N1CCC2(CC1)OCCO2	pPAFAH FP inh 61.5 (no result: IMP-1 inh, VIM-2 inhibitor) | pPAFAH confirm inactive
COC(=O)C1=C(c2cc3ccccc3s2)C[C@@H]2CC[C@H]1N2C(=O)N1CCCC1	none (no result: IMP-1 inh, VIM-2 inhibitor)
CN/C=C(/Cl)P(=O)(OC(C)C)OC(C)C	none (no result: IMP-1 inh, VIM-2 inhibitor)
NP(=O)(OCCCCc1ccccc1)Oc1ccccc1Cl (configuration not stated)	pPAFAH FP inh 70.5, PAFAH2 inh 30.6, PAFAH1B2 FP inh 98.7, PAFAH1B3 FP inh 45.6 | pPAFAH confirm 74.3
NP(=O)(OCC(F)(F)F)Oc1cccc2ccccc12 (configuration not stated)	none
CN1C(=O)C(=Cc2ccc(SC3CCCCC3)o2)C(=O)N(C)C1=O	PAFAH2 inh 29.7 | PAFAH2 FP conf 33.2
O=C1C=CC(=O)C2C1C1(Cl)C(Cl)=C(Cl)C2(Cl)C1(Cl)Cl (configuration not stated)	none (no result: pPAFAH FP inh, IMP-1 inh, VIM-2 inhibitor)
COc1cc2c(cc1OC)C1C(=O)c3ccc4c(c3OC1CO2)CC(C(C)C)O4 (configuration not stated)	none (no result: pPAFAH FP inh, IMP-1 inh, VIM-2 inhibitor)
CC1CCCN(c2ccc(C(=O)N3CCC4(CC3)OCCO4)cc2[N+](=O)[O-])C1 (configuration not stated)	pPAFAH FP inh 44.6 | pPAFAH confirm 59.1
CCN1C(=O)C(=C2C=C(C)N(Cc3ccco3)C(C)=C2)C(=O)N(CC)C1=S	none
COc1ccc(CN(CCc2c[nH]c3ccccc23)Cc2ccc(OC)cc2)cc1	none (no result: pPAFAH FP inh, IMP-1 inh, VIM-2 inhibitor)
Cc1ccnc(-n2c(C)cc(C=C3C(=O)N(C)C(=S)N(C)C3=O)c2C)c1	none
CC(OC(=O)c1cn(C)c2ccccc12)C(=O)N1CCCC1 (configuration not stated)	none (no result: IMP-1 inh, VIM-2 inhibitor)
CCOc1ccccc1-n1c(O)c(C=Nc2ccc(N(CC)CC)cc2)c(=O)[nH]c1=O	pPAFAH FP inh 43.6 | pPAFAH confirm inactive
O=C(COC(=O)Cc1ccccc1)NC12CC3CC(CC(C3)C1)C2	pPAFAH FP inh 35.3, PAFAH2 inh 54.8 | pPAFAH confirm 41.3
Cc1ccccc1-n1c(O)c(C(c2ccncc2)c2c(O)n(-c3ccccc3C)c(=O)[nH]c2=O)c(=O)[nH]c1=O	none
O=C1COc2ccc(C(=O)COC(=O)Cc3ccccc3)cc2N1	none (no result: IMP-1 inh, VIM-2 inhibitor)
COc1ccc(-n2nc(C(=O)NCC(=O)N3CCC4(CC3)OCCO4)c3ccccc3c2=O)cc1Cl	none
CCN(CC)c1ccc(N=Cc2c(O)n(-c3ccccc3C)c(=O)[nH]c2=O)cc1	pPAFAH FP inh 38.5 | pPAFAH confirm inactive
Cc1ccc(S(=O)(=O)Nc2cc(C(=O)N3CCC4(CC3)OCCO4)ccc2N2CCCCC2)cc1	PAFAH2 inh 59.7 | PAFAH2 FP conf 49.1
COc1ccc(N2C(=O)NC(=O)/C(=C/c3ccc([N+](=O)[O-])s3)C2=O)cc1	pPAFAH FP inh 44.4 (no result: PAFAH2 inh, PAFAH1B2 FP inh, PAFAH1B3 FP inh) | pPAFAH confirm 46.6
CC[C@H](C)/C=C(C)/C=C/C1=CC2=C(Cl)C(=O)[C@](C)(OC(C)=O)C(=O)C2=CO1	pPAFAH FP inh 67.4, PAFAH2 inh 40.1 (no result: IMP-1 inh, VIM-2 inhibitor) | pPAFAH confirm 87.1
C=CCN1C(=O)/C(=C/c2cccs2)C(=O)NC1=S	none
O=C1NC(=O)N(CCC2=CCCCC2)C(=O)/C1=C\c1cccs1	PAFAH2 inh 54.7 | PAFAH2 FP conf 45.8
CCN(CC)c1ccc(N=Cc2c(O)n(-c3ccccc3)c(=O)[nH]c2=O)cc1	pPAFAH FP inh 48.7 | pPAFAH confirm inactive
COc1ccccc1N1C(=O)NC(=O)/C(=C\c2cnn(-c3ccccc3)c2)C1=O	none
